Activity calls are given as the source filed them.
Legend:
[1] = test system: Mus musculus; experiment: Analgesic activity in po dosed CF-1 mouse assessed as reduction in phenylquinone-induced writhing responses administered 15 mins prior to phenylquinone challenge; type: functional
[2] = species on record: Rattus norvegicus; experiment: Antiinflammatory activity against mycobacterial adjuvant-induced arthritis in rat; type: functional, organism-based
[3] = test system: Rattus norvegicus; experiment: Analgesic activity against po dosed yeast-induced inflamed foot Sprague-Dawley rat model assessed as increase in pain threshold in inflamed paw measured after 2 hrs; type: functional
[4] = Retardation factor of the compound using benzene-ethyl acetate at ratio of 1:1 as solvent system by thin layer chromatography; type: physicochemical
[5] = Acute toxicity in ip dosed CF-1S mouse assessed as mortality measured for 24 hrs; type: organism-based; conditions: in vivo
Method in brief: (§1)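 Male and female CF-1S mice (17-25 g) received the compound suspended in gum acacia solution, orally or intraperitoneally, in groups of six to ten per dose level. Mortality was followed for 24 h after ip dosing and for 5 days after oral dosing. LD50 was calculated by the Miller-Tainter method.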

[6] = test system: Rattus norvegicus; experiment: Analgesic activity in po dosed Sprague-Dawley rat by tail flick assay; type: functional
[7] = Acute toxicity in po dosed CF-1S mouse assessed as mortality measured for 5 days; type: organism-based; conditions: in vivo; method in brief: as §1
[8] = test system: Mus musculus; experiment: Analgesic activity in CF-1 mouse assessed as reduction in phenylquinone-induced writhing responses at 200 mg/kg, po administered 15 mins prior to phenylquinone challenge; type: functional
Method in brief: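 Fifteen min later they received 0.25 mL ip of 0.02% 2-phenyl-1,4-benzoquinone in 19:1 water-ethanol. Writhes were counted for 5 min starting 10 min after the injection, and % protection was calculated versus vehicle controls.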

[9] = Retardation factor of the compound using benzene-triethylamine at ratio of 9:1 as solvent system by thin layer chromatography; type: physicochemical
[10] = Mus musculus, CF-1, po, read-out: ED50
[11] = Rattus norvegicus, Sprague-Dawley, po, 2 h, read-out: ED50

SMILES	ED50 [1, 10] [mg/kg]	Activity [2]	ED50 [3, 11] [mg/kg]	also measured
Cl.O=C(/C=C/c1ccccc1)/N=C1\NC2(CCCCO2)CCS1 (stereo not given)	17	inactive	2.5	–
O=C(/N=C1\NCCCS1)c1ccc(F)cc1	> 100	inactive	> 200	Rf [4]: 0.36
CC(=O)Oc1ccccc1C(=O)O [ASPIRIN]	82	–	50	–
N#Cc1ccc(C(=O)/N=C2\NC3(CCCCO3)CCS2)cc1 (stereo not given)	60	inactive	1	–
NC1=NC2(CCCCO2)CCS1.O=C(O)/C=C\C(=O)O (racemic)	3.6	inactive	0.6	LD50 at 24 h [5]: 33 mg/kg; ED50 [6]: 12 mg/kg; LD50 at 120 h [7]: 120 mg/kg
O=C(/N=C1\NC2(CCCCO2)CCS1)c1ccc(Cl)cc1 (stereo not given)	1.1	inactive	2.4	–
COc1cc(C(=O)/N=C2\NC3(CCCCO3)CCS2)cc(OC)c1OC (stereo not given)	> 200	inactive	> 200	–
O=C(/N=C1\NC2(CCCCO2)CCS1)c1cccs1 (stereo not given)	48	inactive	3.8	–
O=C(/N=C1\NC2(CCCCO2)CCS1)c1ccco1 (stereo not given)	42	inactive	–	–
COc1ccc(C(=O)/N=C2\NC3(CCCCO3)CCS2)cc1OC (stereo not given)	200	inactive	4.5	inhibition in vivo at 200 mg/kg [8]: -75%
O=C(/N=C1\NC2(CCCCO2)CCS1)C12CC3CC(CC(C3)C1)C2 (stereo not given)	> 200	inactive	14	–
O=C(/N=C1\NC2(CCCCO2)CCS1)c1ccc(F)cc1 (stereo in doubt; 33) [listing 1 of 2 here]	–	–	–	ED50 [1]: 49 mg/kg; LD50 at 24 h [5]: 1370 mg/kg; ED50 [6]: 22.3 mg/kg; LD50 at 120 h [7]: 630 mg/kg; ED50 [3]: 2 mg/kg
Cl.O=C(/N=C1\NC2(CCCO2)CCS1)c1ccc(F)cc1 (stereo not given)	14.8	inactive	2	–
NC1=NC2(CCCCO2)CCC1.O=C(O)/C=C\C(=O)O (racemic)	> 200	–	> 50	–
O=C(/N=C1\NC2(CCCCO2)CCS1)c1ccc(F)cc1 (stereo in doubt; 33) [listing 2 of 2 here]	–	inactive	–	–
NC1=NC2(CCCCC2)CCS1.O=C(O)/C=C\C(=O)O	6.6	inactive	19	ED50 [6]: > 50 mg/kg
O=C(/N=C1\NC2(CCCCO2)CCS1)c1cccc2ccccc12 (stereo not given)	> 200	–	28	–
S=C(/N=C1\NC2(CCCCO2)CCS1)Nc1ccccc1 (racemic)	200	inactive	> 200	inhibition in vivo at 200 mg/kg [8]: -48%
Cc1ccc(C(=O)/N=C2\NC3(CCCCO3)CCS2)cc1 (stereo not given)	60	inactive	0.9	LD50 at 24 h [5]: > 400 mg/kg; ED50 [6]: > 25 mg/kg; LD50 at 120 h [7]: 1120 mg/kg
CC1(C(=O)/N=C2\NC3(CCCCO3)CCS2)CCCCC1 (stereo not given)	> 200	inactive	16	–
CCCCC1C(=O)N(c2ccccc2)N(c2ccccc2)C1=O [PHENYLBUTAZONE]	45	–	25	–
c1ccc(/N=C2\NC3(CCCCO3)CCS2)cc1 (racemic)	> 200	–	> 100	Rf [4]: 0.45
COc1ccc(C(=O)/N=C2\NC3(CCCCO3)CCS2)cc1 (stereo not given)	62	inactive	6	–
O=C(/N=C1\NC2(CCCCO2)CCS1)Nc1ccccc1 (racemic)	> 200	–	> 200	–
COc1cccc(OC)c1C(=O)/N=C1\NC2(CCCCO2)CCS1 (stereo not given)	> 200	inactive	> 200	–
COc1ccc2c3c1O[C@H]1[C@@H](O)C=C[C@H]4[C@@H](C2)N(C)CC[C@@]341.COc1ccc2c3c1O[C@H]1[C@@H](O)C=C[C@H]4[C@@H](C2)N(C)CC[C@@]341.O.O=P(O)(O)O.O=P(O)(O)O [CODEINE PHOSPHATE]	18	–	40	–
O=C(/N=C1\NC2(CCCCO2)CCS1)c1ccc(Br)cc1 (stereo not given)	> 200	inactive	3.2	–

SMILES	ED50 [1, 10] [mg/kg]	Activity [2]	ED50 [3, 11] [mg/kg]	also measured
CNC1=NC2(CCCCO2)CCS1 (racemic)	52	inactive	21	–
Cc1cc(C)c(C(=O)/N=C2\NC3(CCCCO3)CCS2)c(C)c1 (stereo not given)	> 200	inactive	> 200	–
NC1=NC2(CCCO2)CCS1.O=C(O)/C=C\C(=O)O (racemic)	15	inactive	4	–
O=C(/N=C1\NC2(CCCCO2)CCS1)c1ccccc1 (stereo not given)	5	inactive	2.6	–
O=C(/N=C1\NC2(CCCCO2)CCS1)c1cccc(F)c1 (stereo not given)	9.2	inactive	1.3	–
O=C(/N=C1\NC2(CCCCO2)CCS1)c1ccccc1Cl (stereo not given)	> 200	inactive	–	–
O=C1c2ccccc2C(=O)N1C1=NC2(CCCCO2)CCS1 (racemic)	14.8	inactive	7	–
CC(C)(C)C(=O)/N=C1\NC2(CCCCO2)CCS1 (stereo not given)	200	inactive	29	inhibition in vivo at 200 mg/kg [8]: -53%
CC(=O)N(Cc1ccccc1)C1=NC2(CCCCO2)CCS1 (stereo not given)	–	–	–	Rf [4]: 0.37
O=C(/N=C1\NC2(CCCCO2)CCS1)c1ccc([N+](=O)[O-])cc1 (stereo not given)	28	inactive	0.9	–
CCC(=O)O[C@](Cc1ccccc1)(c1ccccc1)[C@H](C)CN(C)C [PROPOXYPHENE]	48	–	60	–
NC1=NC2(CCCC(c3ccccc3)O2)CCS1.O=C(O)/C=C\C(=O)O (stereo not given)	64	–	> 200	–
O=C(/N=C1\NC2(CCCCO2)CCS1)c1ccc(F)cc1 (single isomer, unassigned; (+)) [listing 1 of 2 here]	–	inactive	–	–
c1ccc(CNC2=NC3(CCCCO3)CCS2)cc1 (racemic)	> 200	inactive	> 100	Rf [4]: 0.15; Rf [9]: 0.5
O=C(/N=C1\SCCCN1C(=O)c1ccc(F)cc1)c1ccc(F)cc1	–	–	–	Rf [4]: 0.5
O=C(/N=C1\NC2(CCCCO2)CCS1)c1ccc(F)cc1 (single isomer, unassigned; (+)) [listing 2 of 2 here]	–	–	–	ED50 [1]: 8.8 mg/kg
O=C(/N=C1\NC2(CCCCO2)CCS1)c1cccc([N+](=O)[O-])c1 (stereo not given)	> 200	inactive	8.2	–
O=C(/N=C1\NC2(CCCCO2)CCS1)c1ccccc1O (stereo not given)	> 200	inactive	> 200	–
COc1ccc2c(c1)c(CC(=O)O)c(C)n2C(=O)c1ccc(Cl)cc1 [INDOMETHACIN]	8.8	–	1.2	–
O=C(/N=C1\NC2(CCCCO2)CCS1)c1ccc(F)cc1 (single isomer, unassigned; (-))	–	–	1.8	ED50 [1]: 28 mg/kg
O=C(/N=C1\NC2(CCCCC2)CCS1)c1ccc(F)cc1	> 200	inactive	> 100	–
CN1CC[C@]23c4c5ccc(O)c4O[C@H]2[C@@H](O)C=C[C@H]3[C@H]1C5.CN1CC[C@]23c4c5ccc(O)c4O[C@H]2[C@@H](O)C=C[C@H]3[C@H]1C5.O=S(=O)(O)O	4.8	–	25	ED50 [6]: 29.3 mg/kg
CC(=O)/N=C1\NC2(CCCCO2)CCS1 (stereo not given)	3.1	inactive	1.9	–
Cl.c1ccc(C2=NC3(CCCCO3)CCS2)cc1 (racemic)	> 200	–	> 200	–
CC1CCCC2(CCSC(N)=N2)O1.O=C(O)/C=C\C(=O)O (stereo not given)	25	–	3.2	–
O=C(/N=C1\NC2(CCCCO2)CCS1)c1cccc(C(F)(F)F)c1 (stereo not given)	> 200	inactive	11	–

Source: ChEMBL document CHEMBL3244273, “Analgesic activity of novel spiro heterocycles. 2-Amino-7-oxa-3-thia-1-azaspiro[5,5]undec-1-enes and related compounds” (J Med Chem, 1978)
